The subject of series [1] is human MDR1. Put plainly: Permeability across apical to basolateral side in MDCK cells transfected with human MDR1 at 5 uM by LC-MS/MS analysis. Particulars: dog.
For series [2], the system named is human MDR1. Put plainly: Efflux ratio of permeability across basolateral to apical over apical to basolateral side in MDCK cells transfected with human MDR1 at 5 uM by LC-MS/MS analysis. Particulars: dog.
Series [3] deals with T1, Mitogen-activated protein kinase kinase kinase 12 (Homo sapiens, UniProt Q12852).
T1 sequence (Q12852 whole entry): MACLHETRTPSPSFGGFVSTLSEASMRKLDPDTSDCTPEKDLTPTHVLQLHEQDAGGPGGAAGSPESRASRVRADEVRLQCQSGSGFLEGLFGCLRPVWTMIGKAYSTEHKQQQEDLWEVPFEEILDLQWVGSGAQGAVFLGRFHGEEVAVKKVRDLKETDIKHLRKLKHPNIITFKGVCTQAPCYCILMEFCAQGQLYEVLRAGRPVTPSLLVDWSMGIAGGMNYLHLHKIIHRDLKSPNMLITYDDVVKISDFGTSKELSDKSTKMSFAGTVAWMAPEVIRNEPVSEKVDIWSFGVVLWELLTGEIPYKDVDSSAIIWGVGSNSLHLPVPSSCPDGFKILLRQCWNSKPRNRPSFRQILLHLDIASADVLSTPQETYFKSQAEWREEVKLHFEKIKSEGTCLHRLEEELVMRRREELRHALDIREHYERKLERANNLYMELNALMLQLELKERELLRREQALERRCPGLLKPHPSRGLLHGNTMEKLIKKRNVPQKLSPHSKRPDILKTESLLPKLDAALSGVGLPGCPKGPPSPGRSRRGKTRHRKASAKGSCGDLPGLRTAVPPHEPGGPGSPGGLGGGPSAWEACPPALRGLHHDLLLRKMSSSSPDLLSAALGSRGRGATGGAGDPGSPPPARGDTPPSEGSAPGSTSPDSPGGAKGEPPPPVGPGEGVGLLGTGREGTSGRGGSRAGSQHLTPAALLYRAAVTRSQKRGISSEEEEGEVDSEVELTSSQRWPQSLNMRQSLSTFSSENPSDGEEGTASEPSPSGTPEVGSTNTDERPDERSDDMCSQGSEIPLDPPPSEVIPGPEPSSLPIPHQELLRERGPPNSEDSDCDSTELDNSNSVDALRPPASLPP
Put plainly: Inhibition of N-terminally GST- tagged human DLK catalytic domain (1 to 520 amino acids) using N-terminally HIS-tagged MKK4 K131M as substrate incubated for 60 mins by TR-FRET assay. On the technique in general: In TR-FRET formats the signal depends on donor and acceptor labels being close together.

Series [4] addresses T2, Mitogen-activated protein kinase kinase kinase 12 (Homo sapiens) (UniProt Q12852).
T2 sequence (whole entry): T1 sequence (Q12852 whole entry)
Put plainly: Inhibition of Flag DLK (unknown origin) transfected in HEK293 cells assessed as reduction of phosphorylation of MKK4 at 0.1 to 10 uM incubated for 5 hrs measured by Western blot analysis. Type of series: cell-based. In outline:
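HEK293 cells were transfected with Flag-tagged DLK, with kinase-dead DLK K152A as comparator, 24 h before compound addition. Cells were then exposed to compound for 5 h. Phospho-MKK4, phospho-MKK7, phospho-JNK and phospho-c-Jun were probed.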
Background: A western blot detects proteins with antibodies after separation by electrophoresis.

The target of series [5] is Dual specificity mitogen-activated protein kinase kinase 1 (Homo sapiens) (UniProt Q02750). Nature of the series: Inhibition of MEK1 (unknown origin) at 1 uM by FRET method. In outline:
(§1)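 SelectScreen panel of 58 kinases, each tested at a single 1 µM compound concentration. Read-out was Z′-LYTE FRET of labeled peptide phosphorylation, run by the vendor's protocols, reported as percent inhibition.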

For series [6], the target named is Serine/threonine-protein kinase Nek1 (Homo sapiens) (UniProt Q96PY6). Nature of the series: Inhibition of NEK1 (unknown origin) at 1 uM by FRET method. In outline:
(§2)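 Single-point screen at 1 uM against a panel of 58 representative kinases. Readout was labeled-peptide phosphorylation by FRET (Z′-LYTE), using the vendor's protocols.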

Series [7] concerns the target Serine/threonine-protein kinase PAK 4 (Homo sapiens) (UniProt O96013). Nature of the series: Inhibition of PAK4 (unknown origin) at 1 uM by FRET method. In short, it runs like this:
as §2

For series [8], the target named is Protein kinase C beta type (Homo sapiens) (UniProt P05771). Put plainly: Inhibition of PKCbeta1 (unknown origin) at 1 uM by FRET method. In outline:
as §2

Series [9] concerns the target Tyrosine-protein kinase SYK (Homo sapiens) (UniProt P43405). Nature of the series: Inhibition of Syk (unknown origin) at 1 uM by FRET method. In outline:
as §2

For series [10], the target named is Non-receptor tyrosine-protein kinase TYK2 (Homo sapiens) (UniProt P29597). Put plainly: Inhibition of TYK2 (unknown origin) at 1 uM by FRET method. In short, it runs like this: as §2
For series [11], the target named is Tyrosine-protein kinase ABL1 (Homo sapiens) (UniProt P00519). Put plainly: Inhibition of Abl (unknown origin) at 1 uM by FRET method. In short, it runs like this:
as §1

Series [12] concerns the target Casein kinase I isoform gamma-2 (Homo sapiens) (UniProt P78368). Nature of the series: Inhibition of CK1gamma2 (unknown origin) at 1 uM by FRET method. In outline:
as §1

Series [13] has as its target Interleukin-1 receptor-associated kinase 4 (Homo sapiens) (UniProt Q9NWZ3). Put plainly: Inhibition of IRAK4 (unknown origin) at 1 uM by FRET method. In short, it runs like this: as §1
Series [14] has as its target Macrophage colony-stimulating factor 1 receptor (Homo sapiens, UniProt P07333). Nature of the series: Inhibition of CSF1R (unknown origin) by FRET method.
For series [15], the target named is Receptor-type tyrosine-protein kinase FLT3 (Homo sapiens, UniProt P36888). Nature of the series: Inhibition of Flt3 (unknown origin) by FRET method.
Series [16] has as its target Glycogen synthase kinase-3 beta (Homo sapiens, UniProt P49841). Nature of the series: Inhibition of GSK3beta (unknown origin) by FRET method.
Series [17] addresses High affinity nerve growth factor receptor (Homo sapiens, UniProt P04629). Put plainly: Inhibition of TrkA (unknown origin) by FRET method. In outline:
(§3)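 Biochemical IC50 determination from a 10-point dose-response in an enzymatic Z′-LYTE assay. Labeled-peptide phosphorylation was read by FRET under the vendor's protocols.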

Series [18] concerns the target T3, BDNF/NT-3 growth factors receptor (Homo sapiens, UniProt Q16620). Nature of the series: Inhibition of TrkB (unknown origin) by FRET method. In short, it runs like this:
as §3
Target sequence in this assay (Q16620 whole entry): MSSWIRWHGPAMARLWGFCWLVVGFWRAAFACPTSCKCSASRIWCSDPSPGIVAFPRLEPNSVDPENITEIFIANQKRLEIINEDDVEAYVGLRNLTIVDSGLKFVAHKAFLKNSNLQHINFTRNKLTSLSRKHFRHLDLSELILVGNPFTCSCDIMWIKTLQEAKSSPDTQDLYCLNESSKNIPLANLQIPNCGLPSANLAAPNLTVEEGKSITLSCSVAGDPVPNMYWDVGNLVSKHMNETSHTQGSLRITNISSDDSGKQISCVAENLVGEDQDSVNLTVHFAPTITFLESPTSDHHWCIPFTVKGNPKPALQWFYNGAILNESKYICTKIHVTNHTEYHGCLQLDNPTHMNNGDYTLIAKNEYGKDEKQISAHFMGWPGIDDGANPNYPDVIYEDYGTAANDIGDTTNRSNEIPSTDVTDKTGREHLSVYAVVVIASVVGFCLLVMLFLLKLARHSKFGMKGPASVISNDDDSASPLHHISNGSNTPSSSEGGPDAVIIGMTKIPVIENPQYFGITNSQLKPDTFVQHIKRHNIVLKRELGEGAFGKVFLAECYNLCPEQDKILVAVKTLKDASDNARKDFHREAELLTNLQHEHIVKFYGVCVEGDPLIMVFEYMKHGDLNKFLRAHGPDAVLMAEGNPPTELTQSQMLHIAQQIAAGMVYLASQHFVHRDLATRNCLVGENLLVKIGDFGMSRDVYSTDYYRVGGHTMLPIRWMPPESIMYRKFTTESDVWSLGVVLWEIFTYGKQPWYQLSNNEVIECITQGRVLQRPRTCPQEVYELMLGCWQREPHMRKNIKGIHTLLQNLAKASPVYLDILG

Series [19] addresses Mitogen-activated protein kinase 8 (Homo sapiens, UniProt P45983). Put plainly: Inhibition of JNK1 (unknown origin) by FRET method. In outline: (§4)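 JNK1, JNK2 and JNK3 IC50 values came from a 10-point dose–response enzymatic assay.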
Series [20] concerns the target Mitogen-activated protein kinase 9 (Homo sapiens, UniProt P45984). Nature of the series: Inhibition of JNK2 (unknown origin) by FRET method. In outline:
as §4

Series [21] can be described thus: AUC (0 to 6 h) in mouse at 50 mg/kg, po. Conditions: in vivo. On the set-up: dose 50 mg/kg, time < 6 hr, route oral. It is filed as ADME, organism-based. In outline:
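C57/Bl6 mice were given a single 50 mg/kg oral dose as an MCT suspension. Plasma was sampled over 0–6 h for Cmax, Tmax and AUC0–6h.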

A further series relates to Mus musculus. Put plainly: Unbound fraction in brain in mouse at 50 mg/kg, po at 6 hr. Type of series: ADME, organism-based. Particulars: in vivo.
Series [22] concerns the target Proto-oncogene tyrosine-protein kinase Src (Homo sapiens, UniProt P12931). Conditions: 1 uM.
Series [23] has as its target T3, BDNF/NT-3 growth factors receptor. Particulars: 1 uM.

Each structure is given as a SMILES string. Activity calls are given as the source filed them. The rule behind the calls is not given here.

Mitogen-activated protein kinase 9, sequence (P45984 whole entry): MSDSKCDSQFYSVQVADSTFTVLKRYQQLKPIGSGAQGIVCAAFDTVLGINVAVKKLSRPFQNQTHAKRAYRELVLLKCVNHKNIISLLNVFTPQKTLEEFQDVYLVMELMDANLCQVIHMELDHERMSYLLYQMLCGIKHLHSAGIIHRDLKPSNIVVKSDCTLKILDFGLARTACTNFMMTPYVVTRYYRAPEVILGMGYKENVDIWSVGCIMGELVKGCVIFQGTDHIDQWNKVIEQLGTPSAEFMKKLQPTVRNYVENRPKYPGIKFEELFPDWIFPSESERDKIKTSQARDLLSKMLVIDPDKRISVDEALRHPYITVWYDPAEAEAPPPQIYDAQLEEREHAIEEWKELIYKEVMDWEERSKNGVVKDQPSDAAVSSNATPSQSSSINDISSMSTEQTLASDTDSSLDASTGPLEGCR
Tyrosine-protein kinase ABL1 (Homo sapiens), sequence (P00519 whole entry): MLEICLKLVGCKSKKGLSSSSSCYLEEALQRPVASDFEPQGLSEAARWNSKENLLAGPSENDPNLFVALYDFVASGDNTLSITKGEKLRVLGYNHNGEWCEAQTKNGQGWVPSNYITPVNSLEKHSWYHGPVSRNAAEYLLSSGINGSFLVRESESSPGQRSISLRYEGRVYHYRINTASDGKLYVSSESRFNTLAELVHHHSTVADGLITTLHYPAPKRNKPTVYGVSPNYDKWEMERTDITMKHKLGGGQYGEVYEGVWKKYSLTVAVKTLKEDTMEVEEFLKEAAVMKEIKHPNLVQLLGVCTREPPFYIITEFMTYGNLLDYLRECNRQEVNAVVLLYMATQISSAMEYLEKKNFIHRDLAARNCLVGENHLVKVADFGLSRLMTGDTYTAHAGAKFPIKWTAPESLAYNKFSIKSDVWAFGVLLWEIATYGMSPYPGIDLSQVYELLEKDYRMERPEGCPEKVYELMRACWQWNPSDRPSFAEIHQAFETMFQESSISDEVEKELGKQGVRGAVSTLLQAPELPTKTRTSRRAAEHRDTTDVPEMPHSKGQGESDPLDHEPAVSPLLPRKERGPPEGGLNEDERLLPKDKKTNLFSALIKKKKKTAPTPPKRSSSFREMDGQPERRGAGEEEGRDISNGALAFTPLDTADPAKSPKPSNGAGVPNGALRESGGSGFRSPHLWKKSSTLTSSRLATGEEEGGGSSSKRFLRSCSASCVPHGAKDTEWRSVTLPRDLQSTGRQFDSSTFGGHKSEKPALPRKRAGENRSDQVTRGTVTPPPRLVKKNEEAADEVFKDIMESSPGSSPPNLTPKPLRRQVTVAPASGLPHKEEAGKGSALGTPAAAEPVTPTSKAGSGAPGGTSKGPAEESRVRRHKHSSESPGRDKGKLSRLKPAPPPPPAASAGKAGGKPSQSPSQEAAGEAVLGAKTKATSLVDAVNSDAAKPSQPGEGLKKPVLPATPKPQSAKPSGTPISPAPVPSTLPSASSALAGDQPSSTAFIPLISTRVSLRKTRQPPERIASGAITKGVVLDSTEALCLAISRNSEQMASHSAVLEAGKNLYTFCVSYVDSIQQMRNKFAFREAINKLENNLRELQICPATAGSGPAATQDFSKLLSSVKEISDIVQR
Protein kinase C beta type (Homo sapiens), sequence (P05771 2-671 limits assumed): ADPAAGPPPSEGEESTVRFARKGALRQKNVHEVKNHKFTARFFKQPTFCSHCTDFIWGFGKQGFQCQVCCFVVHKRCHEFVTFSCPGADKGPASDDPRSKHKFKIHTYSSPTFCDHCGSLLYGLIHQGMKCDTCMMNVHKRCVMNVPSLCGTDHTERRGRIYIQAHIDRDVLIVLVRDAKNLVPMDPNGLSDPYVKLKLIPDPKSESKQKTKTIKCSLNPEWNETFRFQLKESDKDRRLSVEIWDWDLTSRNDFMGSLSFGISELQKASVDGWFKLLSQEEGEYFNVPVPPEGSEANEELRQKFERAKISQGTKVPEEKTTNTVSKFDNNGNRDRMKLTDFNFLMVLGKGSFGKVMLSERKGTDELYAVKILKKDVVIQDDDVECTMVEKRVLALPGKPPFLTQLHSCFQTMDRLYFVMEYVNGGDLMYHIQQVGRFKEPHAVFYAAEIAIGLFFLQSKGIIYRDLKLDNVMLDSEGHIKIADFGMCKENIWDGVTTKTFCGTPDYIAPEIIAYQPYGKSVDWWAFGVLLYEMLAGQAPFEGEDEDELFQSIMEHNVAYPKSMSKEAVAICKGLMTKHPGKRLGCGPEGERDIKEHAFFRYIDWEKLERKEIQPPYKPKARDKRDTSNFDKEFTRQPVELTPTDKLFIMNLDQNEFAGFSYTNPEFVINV
Glycogen synthase kinase-3 beta, sequence (P49841 whole entry): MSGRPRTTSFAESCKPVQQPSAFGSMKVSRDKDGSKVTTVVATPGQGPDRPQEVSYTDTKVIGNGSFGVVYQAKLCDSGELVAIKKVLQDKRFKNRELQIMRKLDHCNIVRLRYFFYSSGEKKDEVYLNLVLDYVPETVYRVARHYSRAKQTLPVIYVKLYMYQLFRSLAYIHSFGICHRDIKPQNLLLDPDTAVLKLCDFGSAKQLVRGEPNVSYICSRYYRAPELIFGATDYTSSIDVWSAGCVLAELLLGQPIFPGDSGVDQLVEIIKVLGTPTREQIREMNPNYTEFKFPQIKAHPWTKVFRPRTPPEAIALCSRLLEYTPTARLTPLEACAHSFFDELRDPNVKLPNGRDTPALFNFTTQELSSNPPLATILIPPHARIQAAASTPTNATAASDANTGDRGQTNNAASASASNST
Serine/threonine-protein kinase Nek1 (Homo sapiens), sequence (Q96PY6 whole entry): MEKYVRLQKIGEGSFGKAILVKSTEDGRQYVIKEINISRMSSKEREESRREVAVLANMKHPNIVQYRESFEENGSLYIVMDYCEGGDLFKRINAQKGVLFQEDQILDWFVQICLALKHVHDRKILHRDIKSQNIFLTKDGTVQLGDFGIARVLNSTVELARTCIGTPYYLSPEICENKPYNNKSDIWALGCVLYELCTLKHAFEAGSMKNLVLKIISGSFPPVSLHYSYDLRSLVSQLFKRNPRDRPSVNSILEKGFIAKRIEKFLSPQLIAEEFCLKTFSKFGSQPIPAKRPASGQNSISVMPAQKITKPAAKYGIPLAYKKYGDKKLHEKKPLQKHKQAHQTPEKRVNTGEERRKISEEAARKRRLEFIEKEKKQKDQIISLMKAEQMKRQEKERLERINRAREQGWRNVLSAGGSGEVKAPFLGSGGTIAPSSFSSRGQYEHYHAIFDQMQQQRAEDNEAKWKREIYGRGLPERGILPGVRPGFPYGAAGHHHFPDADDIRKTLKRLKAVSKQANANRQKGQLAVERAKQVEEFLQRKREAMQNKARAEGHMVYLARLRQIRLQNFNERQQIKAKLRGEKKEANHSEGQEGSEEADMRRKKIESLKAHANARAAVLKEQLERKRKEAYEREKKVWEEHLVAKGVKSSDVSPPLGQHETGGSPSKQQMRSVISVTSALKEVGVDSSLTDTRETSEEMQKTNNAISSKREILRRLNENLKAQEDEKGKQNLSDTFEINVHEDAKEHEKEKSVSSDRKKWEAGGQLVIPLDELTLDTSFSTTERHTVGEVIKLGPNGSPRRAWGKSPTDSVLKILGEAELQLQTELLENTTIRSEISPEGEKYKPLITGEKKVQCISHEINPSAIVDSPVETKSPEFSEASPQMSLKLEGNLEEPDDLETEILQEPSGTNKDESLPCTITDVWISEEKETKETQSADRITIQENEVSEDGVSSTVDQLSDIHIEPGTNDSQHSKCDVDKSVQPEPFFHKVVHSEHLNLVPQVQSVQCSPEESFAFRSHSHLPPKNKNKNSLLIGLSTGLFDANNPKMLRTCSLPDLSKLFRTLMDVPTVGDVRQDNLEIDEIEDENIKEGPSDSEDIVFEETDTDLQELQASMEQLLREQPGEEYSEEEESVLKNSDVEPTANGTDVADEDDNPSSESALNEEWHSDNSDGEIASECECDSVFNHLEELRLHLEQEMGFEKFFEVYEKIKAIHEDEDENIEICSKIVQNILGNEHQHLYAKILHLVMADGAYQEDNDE

A word on the Papp A→B: it is how fast a substance crosses the layer from the apical side. High values mean fast passage, low ones slow passage. The term efflux ratio denotes the permeability from basolateral to apical divided by that in the opposite direction, in the common usage. As a reminder, the Ki is the dissociation constant of the complex between target and ligand, obtained from inhibition or displacement. Read a high Ki as a looser hold on the target. As a reminder, the inhibition is the relative decrease from the control value, in per cent. What is called IC50 is the concentration that gives 50% inhibition. In general, AUC(0-t) refers to exposure summed from dosing to a finite time, without extrapolation to infinity. A lower AUC(0-t) goes with less exposure. `N#Cc1ccnc(Nc2cc(C3CCN(C4COC4)CC3)n(C3CCCC3)n2)c1`: the apical-to-basolateral permeability (Papp A→B) at 5 µM in the series on human MDR1 [1] was determined as 8.8 ×10⁻⁶ cm/s. For the same compound, the efflux ratio at 5 µM in the series with human MDR1 [2] is 1.4. This compound also registered a Ki in [3] of 42 nM. In series [4], the inhibition entry was “Active”. Moreover, the inhibition was determined as 4% in [5]; 3.1% in series [6]; 48% in series [7]; 15.9% in series [8]; 41.2% in series [9]; 25.6% in series [10]. Further, the inhibition is 8.4% in series [11]; 1.8% in series [12]; 19.5% in [13]; 55.4% in [22]; 50.5% in series [23]. Also, the half-maximal inhibitory concentration (IC50) stood at 57 nM in series [14]; 322 nM in [15]; 682 nM in series [16]; 464 nM in series [17]; 1190 nM in [18]; 1040 nM in [19]. In series [20], this compound registered a 50% inhibitory concentration (IC50) of 5 µM. The AUC(0-t) at 6 h in series [21] worked out at 15.8 µM·h. Further, the “Drug uptake(free)” value in the series with Mus musculus amounted to 0.05 µM.

For the origin of these results see ChEMBL document CHEMBL3627690, “Scaffold-Hopping and Structure-Based Discovery of Potent, Selective, And Brain Penetrant N-(1H-Pyrazol-3-yl)pyridin-2-amine Inhibitors of Dual Leucine Zipper Kinase (DLK, MAP3K12)” (J Med Chem, 2015).
